From ChEMBL document CHEMBL3525980, “Compartmentalization and antiviral effect of efavirenz metabolites in blood plasma, seminal plasma, and cerebrospinal fluid” (Drug Metab Dispos, 2013)
Values after ≈ are worked out from the molar mass of the structure shown.

What was measured:
[1] = Blood plasma protein binding in human treated with 100 mg of efavirenz administered every 4 hrs by ultrafiltration method; format: ADME, cell-free; details: read-out: PPB (converted)
Outline: (§1)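 Ultrafiltration through 10-kDa membrane of 100 μl sample preincubated 1 h at 37°C, centrifuged at 37°C with filtrate collected every 15 min for 45 min and measured by UPLC-MS/MS. Free level at time zero back-extrapolated by linear regression. […]. For blood plasma, metabolites were spiked into blank plasma lots.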

[2] = molecular target: T1, Cytochrome P450 2C8 (Homo sapiens, UniProt P10632); experiment: Drug metabolism of the compound assessed as CYP2C8 (unknown origin)-mediated formation of dihydroxylated metabolites with retention time of 1.92 mins at 5 uM by UPLC-MS/MS analysis; format: ADME; details: 0.032 h
T1 sequence (P10632 whole entry): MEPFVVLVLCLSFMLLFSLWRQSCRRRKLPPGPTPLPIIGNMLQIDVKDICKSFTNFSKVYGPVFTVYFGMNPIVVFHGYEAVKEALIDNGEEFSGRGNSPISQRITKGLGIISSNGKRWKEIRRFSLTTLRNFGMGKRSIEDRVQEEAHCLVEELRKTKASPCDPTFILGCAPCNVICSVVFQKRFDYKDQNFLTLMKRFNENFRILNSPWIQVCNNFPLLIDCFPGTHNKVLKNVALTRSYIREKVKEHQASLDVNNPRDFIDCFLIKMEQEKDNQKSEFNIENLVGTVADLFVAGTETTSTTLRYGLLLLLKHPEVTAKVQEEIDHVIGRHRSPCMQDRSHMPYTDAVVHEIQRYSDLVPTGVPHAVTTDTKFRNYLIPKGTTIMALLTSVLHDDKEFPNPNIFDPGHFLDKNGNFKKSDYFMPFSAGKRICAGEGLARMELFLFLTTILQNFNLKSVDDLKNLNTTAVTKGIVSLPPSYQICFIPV
Outline: (§2)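 cDNA-expressed human CYPs (20 pmol/ml; panel 1A1–3A7) incubated with 5 μM substrate in 100 mM potassium phosphate, pH 7.4. 5-min equilibration at 37°C, then NADPH regenerating system, 60 min at 37°C. Acetonitrile stop, liquid–liquid extraction, UPLC-MS/MS detection of dihydroxylated products. Mean ± SD, n = 3.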

[3] = Fraction unbound in human seminal plasma treated with 100 mg of efavirenz administered every 4 hrs by ultrafiltration method; format: ADME; outline: as §1
[4] = tested on: Liver microsome; experiment: Drug metabolism in human liver microsomes assessed as formation of metabolites with retention time of 1.92 mins at 20 uM by UPLC-MS/MS analysis; format: ADME; details: 0.032 h
Outline: (§3)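 Substrate at 20 μM with pooled human liver microsomes (1 mg/mL) in 100 mM potassium phosphate, pH 7.4. 5-min equilibration at 37°C, then NADPH regenerating system added, 60 min at 37°C. Stopped with acetonitrile, liquid–liquid extracted (hexane:ethyl acetate), and dihydroxylated products read by UPLC-MS/MS at MRM m/z 346 > 262.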

[5] = molecular target: T2, Cytochrome P450 2B6 (Homo sapiens, UniProt P20813); experiment: Drug metabolism of the compound assessed as CYP2B6 (unknown origin)-mediated formation of metabolites with retention time of 1.92 mins at 5 uM by UPLC-MS/MS analysis; format: ADME; details: 0.032 h; outline: as §2
T2 sequence (P20813 whole entry): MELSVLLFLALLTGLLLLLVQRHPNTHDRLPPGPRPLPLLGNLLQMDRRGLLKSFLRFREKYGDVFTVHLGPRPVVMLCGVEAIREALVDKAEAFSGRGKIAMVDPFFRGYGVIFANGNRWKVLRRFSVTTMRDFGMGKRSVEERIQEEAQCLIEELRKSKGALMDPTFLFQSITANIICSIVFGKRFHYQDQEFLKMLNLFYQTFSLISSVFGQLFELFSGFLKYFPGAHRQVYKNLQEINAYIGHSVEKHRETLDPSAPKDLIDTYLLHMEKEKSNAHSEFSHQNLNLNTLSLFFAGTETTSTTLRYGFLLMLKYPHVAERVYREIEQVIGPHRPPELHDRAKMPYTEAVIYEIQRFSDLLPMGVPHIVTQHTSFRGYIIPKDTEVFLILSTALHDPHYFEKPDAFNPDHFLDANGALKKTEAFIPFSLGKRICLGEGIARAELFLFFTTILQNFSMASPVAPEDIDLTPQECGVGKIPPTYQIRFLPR

[6] = tested on: Human immunodeficiency virus 1; experiment: Antiviral activity against HIV1 expressing Env-green fluorescent fusion protein infected in PBMC assessed as inhibition of viral activity after 72 hrs by flow cytometry analysis; format: functional, organism-based; details: Human immunodeficiency virus 1, 72 h
Outline: (§4)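 Activated CD4+ T cells from PBMCs (PHA 0.5 μg/ml, IL-2 100 U/ml, 3 days, 37°C) seeded at 1 × 10^5/well in RPMI + 50% FBS with IL-2. Compound in DMSO (<0.1%) added 3 h before spinoculation with single-round HIV-1 Env-GFP reporter virus. GFP read by flow cytometry after 72 h. Infectivity is fraction unaffected relative to virus-only and no-virus controls.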

[7] = Ratio of drug level in seminal plasma to blood plasma in human treated with 100 mg of efavirenz administered every 4 hrs by UPLC-MS/MS analysis; format: ADME, cell-free; details: male
[8] = Seminal plasma protein binding in human treated with 100 mg of efavirenz administered every 4 hrs by ultrafiltration method; format: ADME, cell-free; details: male, read-out: PPB (converted); outline: as §1
[9] = Seminal plasma concentration in human treated with 100 mg of efavirenz administered every 4 hrs by UPLC-MS/MS analysis; format: ADME, cell-free; details: male
[10] = Blood plasma concentration in human treated with 100 mg of efavirenz administered […] by UPLC-MS/MS analysis; format: ADME, cell-free
Outline: (§5)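 Patient samples (subjects on once-daily EFV regimen; paired plasma/CSF from 13 participants) extracted and total metabolite levels quantified by UPLC-MS/MS. Fluorinated EFV analog used as internal standard. MRM detection, calibrated linear 0.5–500 ng/ml. Values reported as median (IQR).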

[11] = Drug level in human cerebrospinal fluid; format: ADME, tissue-based; outline: as §5
[12] = tested on: Plasma; experiment: Total seminal plasma concentration in human; format: ADME, cell-free
[13] = tested on: Plasma; experiment: Drug metabolism in human blood plasma assessed as formation of N- and O-linked glucuronidated metabolite at 100 mg administered every 4 hrs by UPLC-MS/MS analysis; format: ADME, cell-free
[14] = Seminal plasma protein binding in human at 100 mg administered every 4 hrs by ultrafiltration method; format: ADME, cell-free; outline: as §1
[15] = Blood plasma protein binding in human at 100 mg administered every 4 hrs by ultrafiltration method; format: ADME, cell-free; details: read-out: PPB (converted); outline: as §1
[16] = tested on: Plasma; experiment: Total blood plasma concentration in human; format: ADME, cell-free
[17] = tested on: Human immunodeficiency virus 1; experiment: Antiviral activity against HIV1; format: functional, organism-based; outline: as §4
[18] = Drug metabolism in human seminal plasma assessed as formation of N- and O-linked glucuronidated metabolite at 100 mg administered every 4 hrs by UPLC-MS/MS analysis; format: ADME, cell-free
[19] = tested on: Plasma; experiment: Drug metabolism in human seminal plasma assessed as retention time treated with 100 mg of efavirenz administered every 4 hrs by UPLC-MS/MS analysis; format: ADME, cell-free
[20] = tested on: Plasma; experiment: Drug metabolism in human seminal plasma assessed as retention time of dihydroxylated metabolites treated with 100 mg of efavirenz administered every 4 hrs by UPLC-MS/MS analysis; format: ADME, cell-free
[21] = Drug level in human cerebrospinal fluid treated with 100 mg of efavirenz administered […] by UPLC-MS/MS analysis; format: ADME, tissue-based; details: read-out: Drug uptake; outline: as §5
[22] = tested on: Liver microsome; experiment: Drug metabolism in human liver microsomes assessed as formation of dihydroxylated metabolites with retention time of 1.56 mins at 20 uM by UPLC-MS/MS analysis; format: ADME; details: 0.026 h; outline: as §3
[23] = Ratio of drug level in seminal plasma to blood plasma in human at 100 mg administered every 4 hrs by UPLC-MS/MS analysis; format: ADME, cell-free; details: male
[24] = molecular target: T3, Cytochrome P450 1A1 (Homo sapiens, UniProt P04798); experiment: Drug metabolism of the compound assessed as CYP1A1 (unknown origin)-mediated formation of dihydroxylated metabolites with retention time of 1.56 mins at 5 uM by UPLC-MS/MS analysis; format: ADME; details: 0.026 h; outline: as §2
T3 sequence (P04798 whole entry): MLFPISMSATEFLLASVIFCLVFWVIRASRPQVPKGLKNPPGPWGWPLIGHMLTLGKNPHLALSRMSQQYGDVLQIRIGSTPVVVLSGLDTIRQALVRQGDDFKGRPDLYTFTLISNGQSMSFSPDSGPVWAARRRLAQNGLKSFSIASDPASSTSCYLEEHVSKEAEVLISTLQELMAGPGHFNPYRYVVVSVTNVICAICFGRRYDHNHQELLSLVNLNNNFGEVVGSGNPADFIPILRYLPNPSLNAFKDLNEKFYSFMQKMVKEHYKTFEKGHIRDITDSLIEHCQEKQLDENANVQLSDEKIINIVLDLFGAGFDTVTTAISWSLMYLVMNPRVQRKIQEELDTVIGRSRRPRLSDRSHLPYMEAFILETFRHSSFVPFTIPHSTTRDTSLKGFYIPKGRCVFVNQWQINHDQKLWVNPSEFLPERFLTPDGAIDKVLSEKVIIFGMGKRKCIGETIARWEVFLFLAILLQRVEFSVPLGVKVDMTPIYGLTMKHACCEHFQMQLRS

[25] = tested on: Liver microsome; experiment: Drug metabolism in human liver microsomes assessed as formation of metabolites with retention time of 1.73 mins at 20 uM by UPLC-MS/MS analysis; format: ADME; details: 104 s; outline: as §3
[26] = molecular target: T3, Cytochrome P450 1A1; experiment: Drug metabolism of the compound assessed as CYP1A1 (unknown origin)-mediated formation of dihydroxylated metabolites with retention time of 1.73 mins at 5 uM by UPLC-MS/MS analysis; format: ADME; details: 104 s; outline: as §2
[27] = molecular target: T2, Cytochrome P450 2B6; experiment: Drug metabolism of the compound assessed as CYP2B6 (unknown origin)-mediated formation of dihydroxylated metabolites with retention time of 1.73 mins at 5 uM by UPLC-MS/MS analysis; format: ADME; details: 104 s; outline: as §2
[28] = molecular target: T2, Cytochrome P450 2B6; experiment: Drug metabolism of the compound assessed as CYP2B6 (unknown origin)-mediated formation of dihydroxylated metabolites with retention time of 1.56 mins at 5 uM by UPLC-MS/MS analysis; format: ADME; details: 0.026 h; outline: as §2

fraction unbound at 4 h [1]	Drug metabolism [2]	Cp(f) [3]	Drug metabolism [4]	Drug metabolism [5]	IC50 [6]	Kp at 4 h [7]	fraction unbound at 4 h [8]	concentration at 4 h [9]	concentration [10]	concentration [21]	SMILES	further results
0.0038	metabolite_detected	6.55 ng/mL	metabolite_detected	metabolite_detected	0.0447 µg/mL (≈ 0.135 µM)	188	0.619	10.2 ng/mL	8.84 ng/mL	–	O=C1Nc2cc(O)c(Cl)cc2[C@@](C#CC2CC2)(C(F)(F)F)O1	–
–	metabolite_detected	–	metabolite_detected	metabolite_detected	0.00036 µg/mL (≈ 0.00114 µM)	–	–	–	–	–	O=C1Nc2ccc(Cl)cc2[C@@](C#CC2CC2)(C(F)(F)F)O1 [EFAVIRENZ]	Drug uptake [11]: 19 ng/mL; Cp [12]: 95 ng/mL; Drug metabolism [13]: metabolite_detected; PPB [14]: 95.1%; fraction unbound at 4 h [15]: 0.0018; Cp [16]: 2170 ng/mL; IC50 [17]: 0.00051 µg/mL (≈ 0.00162 µM); Drug metabolism [18]: metabolite_detected
0.0039	–	4.04 ng/mL	–	–	2.24 µg/mL (≈ 6.44 µM)	209	0.846	5.43 ng/mL	5.63 ng/mL	0.375 ng/mL	O=C1Nc2c(O)cc(Cl)cc2[C@@](C#CC2(O)CC2)(C(F)(F)F)O1	Retention_time [19]: 1.56 min; Retention time [20]: 1.56 min
0.0003	–	10.16 ng/mL	metabolite_detected	metabolite_detected	0.0422 µg/mL (≈ 0.127 µM)	–	0.038	358 ng/mL	314 ng/mL	3.37 ng/mL	O=C1Nc2c(O)cc(Cl)cc2[C@@](C#CC2CC2)(C(F)(F)F)O1	Drug metabolism [22]: metabolite_detected; Kp at 4 h [23]: 145; Drug metabolism [24]: metabolite_detected; Drug metabolism [25]: metabolite_detected; Drug metabolism [26]: metabolite_detected; Drug metabolism [27]: metabolite_detected; Drug metabolism [28]: metabolite_detected
